# Reference: ChEMBL document CHEMBL3259795, “Cephalochromin induces G0/G1 cell cycle arrest and apoptosis in A549 human non-small-cell lung cancer cells by inflicting mitochondrial disruption” (J Nat Prod, 2014)
# pIC50: −log10 of the molar value. Activity calls are given as the source filed them. The rule behind the calls is not given here.
# What was measured:
# [1] = system: A549; experiment: Cell cycle arrest in human A549 cells assessed as accumulation at sub-G1 phase at 10 uM after 36 hrs using propidium iodide staining by flow cytometry analysis (reference value: 1.7 +/- 0.4%); format: functional
# [2] = system: A549; experiment: Cell cycle arrest in human A549 cells assessed as accumulation at G2/M phase at 10 uM after 36 hrs using propidium iodide staining by flow cytometry analysis (reference value: 35.8 +/- 1.8%); format: functional
# [3] = system: A549; experiment: Induction of apoptosis in human A549 cells assessed as loss of mitochondrial membrane potential at 10 to 30 uM after 12 to 24 hrs by flow cytometry analysis; format: functional, cell-based
# How it was run: (§1)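 A549 cells treated 12 and 24 h, stained with rhodamine 123 for 30 min at 37 °C; mean fluorescence by FACScan flow cytometry; CCCP (50 μM) used as depolarising control; mean ± SEM of three independent determinations.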
# [4] = system: A549; experiment: Induction of apoptosis in human A549 cells assessed as induction of ROS production at 10 uM after 12 hrs using DCF-DA staining by flow cytometry analysis relative to control; format: functional
# How it was run: (§2)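 Intracellular ROS in A549 cells after 12 h at 1, 3, 10, 30 μM, with 5 mM H2O2 as reference, measured by flow cytometry with DCF-DA probe; fold fluorescence over vehicle control; mean ± SEM, three independent determinations.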
# [5] = system: A549; experiment: Induction of apoptosis in human A549 cells assessed as induction of ROS production at 30 uM after 12 hrs using DCF-DA staining by flow cytometry analysis relative to control; format: functional; how it was run: as §2
# [6] = system: A549; experiment: Induction of apoptosis in human A549 cells assessed as reduction of Bad proteins expression at 10 uM after 6 to 36 hrs by Western blot analysis; format: functional, cell-based
# How it was run: (§3)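 A549 cells given 10 μM for 6, 12, 24, 36 h; lysates blotted (40 μg protein, SDS-PAGE, PVDF) for caspase-3/-8/-9, PARP, survivin, Bad, Bcl-xL; ECL detection; survivin bands quantified densitometrically; three independent experiments.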
# [7] = system: A549; experiment: Induction of apoptosis in human A549 cells assessed as reduction of survivin expression at 10 uM by Western blot analysis; format: functional, cell-based; conditions: TDE = time-dependent effect; how it was run: as §3
# [8] = system: A549; experiment: Cell cycle arrest in human A549 cells assessed as accumulation at sub-G1 phase at 10 uM after 24 hrs using propidium iodide staining by flow cytometry analysis (reference value: 2 +/- 0.3%); format: functional
# [9] = system: A549; experiment: Induction of apoptosis in human A549 cells assessed as induction of ROS production after 12 hrs using DCF-DA staining by flow cytometry analysis; format: functional, cell-based; how it was run: as §2
# [10] = system: A549; experiment: Induction of apoptosis in human A549 cells assessed as induction of ROS production at 1 uM after 12 hrs using DCF-DA staining by flow cytometry analysis relative to control; format: functional; how it was run: as §2
# [11] = system: A549; experiment: Induction of apoptosis in human A549 cells assessed as increase in expression of LC3-II at 10 uM by Western blot analysis; format: functional, cell-based; conditions: TDE = time-dependent effect
# How it was run: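 A549 cells with or without 10 μM for 6, 12, 24, 36 h; LC3 detected by Western blot with ECL; LC3 II band quantified by image analysis; three independent experiments.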
# [12] = Cytotoxicity against human HT1080 cells after 48 hrs by SRB assay; conditions: HT-1080, 48 h
# [13] = Cytotoxicity against human HuH7 cells after 48 hrs by SRB assay; conditions: Huh-7, 48 h
# [14] = system: A549; experiment: Induction of apoptosis in human A549 cells assessed as downregulation of cyclin D1, cyclin E, Cdk 2, and Cdk 4 protein levels at 10 uM after 6 to 36 hrs by Western blot analysis; format: functional, cell-based
# How it was run: (§4)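 A549 lysates after 10 μM for 6, 12, 24, 36 h, or 1, 3, 10 μM for 24 h; 40 μg protein on 8–12% SDS gels, PVDF transfer, primary antibodies 1 h at room temperature, ECL detection; three independent experiments.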
# [15] = system: A549; experiment: Cytotoxicity against human A549 cells after 48 hrs by SRB assay; format: functional, cell-based
# How it was run: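 A549 cells exposed to a range of concentrations for 48 h, fixed and stained with sulforhodamine B to measure cell number; IC50 from three independent determinations, mean ± SEM.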
# [16] = system: A549; experiment: Cell cycle arrest in human A549 cells assessed as accumulation at G0/G1 phase at 10 uM after 24 hrs using propidium iodide staining by flow cytometry analysis (reference value: 51 +/- 1.1%); format: functional
# [17] = system: A549; experiment: Cell cycle arrest in human A549 cells assessed as accumulation at S phase at 10 uM after 48 hrs using propidium iodide staining by flow cytometry analysis (reference value: 9.5 +/- 0.7%); format: functional
# [18] = system: A549; experiment: Cell cycle arrest in human A549 cells assessed as accumulation at G0/G1 phase at 10 uM after 36 hrs using propidium iodide staining by flow cytometry analysis (reference value: 53.1 +/- 1.2%); format: functional
# [19] = system: A549; experiment: Cell cycle arrest in human A549 cells assessed as accumulation at G2/M phase at 10 uM after 24 hrs using propidium iodide staining by flow cytometry analysis (reference value: 35.2 +/- 2.3%); format: functional
# [20] = system: A549; experiment: Cell cycle arrest in human A549 cells assessed as accumulation at sub-G1 phase at 10 uM after 48 hrs using propidium iodide staining by flow cytometry analysis (reference value: 1.5 +/- 0.1%); format: functional
# [21] = system: A549; experiment: Induction of apoptosis in human A549 cells assessed as induction of cleaved PARP protein expression at 10 uM after 26 to 36 hrs by Western blot analysis; format: functional, cell-based; conditions: in the assay text read “24 to 36 hrs” for “26 to 36 hrs”; how it was run: as §3
# [22] = system: A549; experiment: Induction of apoptosis in human A549 cells assessed as proteolytic cleavage of inactive procaspase-8, 9, and 3 into active caspase-8, 9, and 3 at 10 uM by Western blot analysis; format: functional, cell-based; conditions: TDE = time-dependent effect; how it was run: as §3
# [23] = system: A549; experiment: Induction of apoptosis in human A549 cells assessed as induction of ROS production at 10 uM using DCF-DA staining by flow cytometry analysis relative to control; format: functional, cell-based; conditions: TDE = time-dependent effect
# How it was run: (§5)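 Cells pretreated 1 h with or without 1 mM Tiron, then 10 μM for 1, 3 or 5 h; intracellular ROS read by DCF-DA flow cytometry; mean ± SEM of three independent determinations versus vehicle.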
# [24] = system: A549; experiment: Induction of apoptosis in human A549 cells assessed as loss of mitochondrial membrane potential at 50 uM after 12 to 24 hrs by flow cytometry analysis; format: functional, cell-based; how it was run: as §1
# [25] = system: A549; experiment: Cell cycle arrest in human A549 cells assessed as accumulation at G0/G1 phase at 10 uM after 48 hrs using propidium iodide staining by flow cytometry analysis (reference value: 57.3 +/- 0.9%); format: functional
# [26] = system: A549; experiment: Induction of apoptosis in human A549 cells assessed as DNA level at 3 to 30 uM using propidium iodide staining by flow cytometry analysis; format: functional, cell-based; conditions: TDE = time-dependent effect
# How it was run: (§6)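 A549 cells treated at 3, 10 or 30 μM for 24, 36 or 48 h, fixed, stained with propidium iodide; hypodiploid apoptotic fraction counted by FACScan flow cytometry; mean ± SEM of three determinations versus vehicle control.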
# [27] = system: A549; experiment: Induction of apoptosis in human A549 cells assessed as downregulation of cyclin D1, cyclin E, Cdk 2, and Cdk 4 protein levels after 24 hrs by Western blot analysis; format: functional, cell-based; how it was run: as §4
# [28] = system: A549; experiment: Cell cycle arrest in human A549 cells assessed as accumulation at S phase at 10 uM after 36 hrs using propidium iodide staining by flow cytometry analysis (reference value: 9.6 +/- 0.9%); format: functional
# [29] = system: A549; experiment: Induction of apoptosis in human A549 cells assessed as reduction of Bcl-xL expression at 10 uM after 6 to 36 hrs by Western blot analysis; format: functional, cell-based; how it was run: as §3
# [30] = system: A549; experiment: Cell cycle arrest in human A549 cells assessed as accumulation at G2/M phase at 10 uM after 48 hrs using propidium iodide staining by flow cytometry analysis (reference value: 31.9 +/- 1.4%); format: functional
# [31] = system: A549; experiment: Cell cycle arrest in human A549 cells assessed as accumulation at S phase at 10 uM after 24 hrs using propidium iodide staining by flow cytometry analysis (reference value: 12 +/- 1.4%); format: functional
# [32] = system: SW1353; experiment: Cytotoxicity against human SW1353 cells after 48 hrs by SRB assay; conditions: SW1353, 48 h
# [33] = system: A549; experiment: Induction of apoptosis in human A549 cells assessed as induction of ROS production at 3 uM after 12 hrs using DCF-DA staining by flow cytometry analysis relative to control; format: functional; how it was run: as §2
# [34] = system: A549; experiment: Induction of apoptosis in human A549 cells assessed as DNA level after 24 to 48 hrs using propidium iodide staining by flow cytometry analysis; format: functional, cell-based; how it was run: as §6
# [35] = system: A549; experiment: Induction of apoptosis in human A549 cells assessed as induction of ROS production at 10 uM after 5 hrs using DCF-DA staining by flow cytometry analysis in presence of Tiron; format: functional, cell-based; how it was run: as §5
# [36] = system: A549; experiment: Cytotoxicity against human A549 cells after 48 hrs by MTT assay; format: functional, cell-based
# How it was run: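 Viability of A549 cells measured by mitochondrial MTT reduction after 24 and 48 h incubation with indicated concentrations; IC50 at 48 h; mean ± SEM of three determinations, each in triplicate.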
# [37] = Cytotoxicity against human Hep3B cells after 48 hrs by SRB assay
# [38] = system: A549; experiment: Induction of apoptosis in human A549 cells assessed as hypodiploid DNA content at 10 to 20 uM after 48 hrs by flow cytometry analysis in presence of Z-VAD-fmk; format: functional, cell-based
# How it was run: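 Cells preincubated 2 h with or without 50 μM Z-VAD-fmk, then exposed to indicated concentrations for 48 h; hypodiploid DNA content read by flow cytometry; mean ± SEM of three independent determinations.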
# [39] = system: A549; experiment: Induction of apoptosis in human A549 cells assessed as induction of ROS production at 5 mM after 12 hrs using DCF-DA staining by flow cytometry analysis relative to control; format: functional; how it was run: as §2
# [40] = system: Caco-2; experiment: Cytotoxicity against human Caco2 cells after 48 hrs by SRB assay; conditions: Caco-2, 48 h
smiles,measurement,setting,value
CC1CC(=O)c2c(cc3c(-c4c(O)cc(O)c5c(O)c6c(cc45)OC(C)CC6=O)c(O)cc(O)c3c2O)O1 (configuration not stated) [CEPHALOCHROMIN],Activity,[1],9.8%
same,Activity,[2],32.3%
same,Activity,[3],Active
same,fold change (FC),[4],2.87
same,fold change (FC),[5],4.65
same,Activity,[6],inactive
same,Activity,[7],tde
same,Activity,[8],3.8%
same,Activity,[9],Dose-dependent effect
same,fold change (FC),[10],1.24
same,Activity,[11],tde
same,pIC50,[12],5.30
same,pIC50,[13],5.33
same,Activity,[14],Active
same,Activity,[15],Dose-dependent effect
same,pIC50,"[15]; A549, 48 h",5.57
same,Activity,[16],59.6%
same,Activity,[17],4.4%
same,Activity,[18],53.7%
same,Activity,[19],32.7%
same,Activity,[20],15.5%
same,Activity,[21],Active
same,Activity,[22],tde
same,Activity,[23],tde
same,Activity,[24],Active
same,Activity,[25],52.1%
same,Activity,[26],tde
same,Activity,[27],Dose-dependent effect
same,Activity,[28],4.2%
same,Activity,[29],Active
same,Activity,[30],27.9%
same,Activity,[31],3.9%
same,pIC50,[32],5.45
same,fold change (FC),[33],1.89
same,Activity,[34],Dose-dependent effect
same,Activity,[35],inactive
same,Activity,[36],Dose-dependent effect
same,pIC50,"[36]; A549, 48 h",5.28
same,pIC50,[37],4.84
same,Activity,[38],inactive
same,fold change (FC),[39],7.2
same,pIC50,[40],4.91
